Shown are actives, neighbours in structure and some others; about 1.8% of the full set was active somewhere.
CHOP UPR activ – activators of apoptotic arm of unfolded protein response (CHOP); AID 449763; 330,000 tested, 0.34% active; activation, % at 10 µM; CHO-CHOP luciferase reporter, UPR activation, luminescence; percent of tunicamycin response over DMSO baseline;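 active = at 10 µM dose, activation of 40% or more, normalized to positive control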
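System: CHO CHOP reporter cells. Amount: 500 cells per well. Buffer or medium: F12 medium, 10% FBS. Compound dosing: one dose, 10 µM in 0.5% DMSO. Incubation: 6 h compound exposure at 37 °C after overnight seeding. Technique: Steady-Glo luciferase luminescence. Benchmarks: tunicamycin and DMSO controls.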
CRFBP-R2 block – antagonists of CRF-binding protein/CRF-R2 receptor complex; HEK293 CRF-R2/CRF-BP, CRF-induced calcium fluorescence; inhibition, % at 11.8 µM; 350,000 tested, 0.59% active;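 active = inhibition of the ligand-induced calcium signal above about 50% at the single tested concentration, limit read from the data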
Jurkat NFkB inh – lowers PMA/ionomycin-induced NF-kB signal in Jurkat cells. PMA/ionomycin-induced NF-kB luciferase reporter, luminescence. inhibition, % at 4 µM. 330,000 tested, 0.53% active; in the data active = inhibition above about 50%
UPR XBP1 act – activators of adaptive arm of unfolded protein response (XBP1); CHO-XBP1 luciferase reporter, IRE1-XBP1 UPR activation, luminescence; percent of tunicamycin response, DMSO as zero; activation, % at 20 µM; 330,000 tested, 0.33% active; AID 463104;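 active = versus positive control, 20 µM dose yields 30% or more activation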
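assay system = CHO-XBP1 luciferase reporter cells | amount = 1000 cells/well | buffer or medium = F12 plus 10% FBS | compound dosing = single point, 20 µM final compound, 1% DMSO | incubation = 16-18 h cell attachment at 37 °C, then 6 h compound exposure | detection = Steady-Glo luminescence read | controls = tunicamycin 10 µg/mL and vehicle-only wells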
697 NFkB inh – lowers PMA/ionomycin-induced NF-kB signal in 697 B cells; 697 B-cell NF-kB luciferase reporter, 16 h; inhibition, % at 4 µM; 330,000 tested, 0.33% active; AID 435022; in the data active = inhibition above about 35%
Jurkat NFkB conf – lowers PMA/ionomycin-induced NF-kB signal in Jurkat cells; shares compounds with Jurkat NFkB inh; Jurkat NF-kB luciferase, 16 h; inhibition, % at 4 µM; 2,700 tested, 27% active; AID 435020;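 active = inhibition reaching about 45% at 4 µM in either replicate, limit read from the data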
Numbers stand for hits; 0 = inactive; - = not tested or not shown.

SMILES | CHOP UPR activ | CRFBP-R2 block | Jurkat NFkB inh | UPR XBP1 act | 697 NFkB inh | Jurkat NFkB conf
Cc1cc(NC(=O)CON=C(N)CC(=O)Nc2ccccc2Cl)ccc1Br | 0 | 0 | 0 | 0 | 0 | -
CCC(CC)NC(=O)CN1CCN(S(=O)(=O)c2cccs2)CC1 | 0 | 0 | 0 | 0 | 0 | -
O=C(NC1CCCCC1)c1ccc(-c2ccccc2[N+](=O)[O-])o1 | 0 | 0 | 0 | 0 | 0 | 0
Nc1ncn([C@@H]2O[C@H](CO)[C@@H](O)[C@H]2O)c(=O)n1 | 0 | 0 | 80 | 0 | 0 | 85
CCC(C)Sc1cc(-c2nc3ccc(Cl)cn3c2NC2CCCCC2)ccc1OC (centres undefined) | 0 | 0 | 0 | 0 | 0 | -
CCCc1nc2ccccc2c(NC(=O)CN(CC)CC)c1CC | 0 | 0 | 0 | 0 | 0 | -
COCCOC(=O)c1[nH]c2c(c1C)C(=O)CC(c1ccccc1)C2 (centres undefined) | 0 | 0 | 0 | 0 | 0 | -
CC(=O)c1cc2c(cc1NC(=O)c1cc(C)nn1-c1ccccc1)OCO2 | 0 | 0 | 55 | 0 | 0 | 0
CC1CC(C)CN(C(=O)Cc2c(C(=O)O)[nH]c3ccc(Cl)cc23)C1 (centres undefined) | 0 | 0 | 0 | 0 | 0 | -
Cc1nn(CC(=O)OCC(=O)c2ccccc2)c(C)c1[N+](=O)[O-] | 0 | 0 | 0 | 0 | 0 | -
CCOc1ccc(/C=C2\SC(=S)N(C(C(=O)O)c3ccccc3)C2=O)cc1OC (centres undefined) | 0 | 0 | 0 | 0 | 0 | -
Cc1c(C(=O)OCCOC(C)C)[nH]c2c1C(=O)CC(c1ccco1)C2 (centres undefined) | 0 | 0 | 60 | 0 | 0 | 0
O=C(CSc1nnc(C2COc3ccccc3O2)o1)NC1CCCCC1 (centres undefined) | 0 | 54 | 0 | 0 | 0 | -
Cc1ccc(S(=O)(=O)Nc2nc3ccccc3nc2Nc2cccc(S(=O)(=O)N3CCCC3)c2)cc1 | 0 | 0 | 0 | 0 | 0 | -
C[C@H](NC(=O)c1nc[nH]c1C(=O)N1CCNCC1)C(=O)OC(C)(C)C | 0 | 0 | 0 | 0 | 0 | -
Cc1ccc(NC(=O)c2cccc(S(=O)(=O)N(C)C3CCCCC3)c2)nc1 | 0 | 0 | 0 | 0 | 0 | -
O=C(NCCCNC(=O)c1ccco1)c1cccc(F)c1 | 0 | 0 | 0 | 0 | 0 | -
CNS(=O)(=O)c1cccc(C(=O)NCC(c2ccco2)N(C)C)c1 (centres undefined) | 0 | 110.5 | 0 | 0 | 0 | -
CCc1ccc2nc(SCC(=O)Nc3ccccc3N3CCOCC3)c(C#N)cc2c1 | 0 | 0 | 67 | 0 | 0 | 0
COc1cc(/C=N/NS(=O)(=O)c2ccc(C)cc2)ccc1OCc1ccc(C(=O)O)cc1 | 0 | 0 | 63 | 0 | 0 | 0
CCOC(=O)c1[nH]c2c(c1C)C(=O)CC(c1ccco1)C2 (centres undefined) | 0 | 0 | 75 | 0 | 0 | 55
Cc1ccc(-n2ncc3c(=O)n(CC(=O)N4CCN(C(=O)c5ccco5)CC4)cnc32)cc1 | 0 | 0 | 0 | 0 | 0 | -
Cn1cc(C(=O)N/N=C/c2c(O)ccc3ccccc23)ccc1=O | 0 | 0 | 59 | 0 | 0 | 76
COc1ccc(C(=O)N/C(=C/c2cccnc2)C(=O)Nc2cccc(C(C)=O)c2)cc1OC | 0 | 0 | 0 | 0 | 0 | -
Cc1cccc(OCCCC(=O)NC(C)c2ccccc2)c1 (centres undefined) | 0 | 0 | 0 | 0 | 0 | -
SMILES | CHOP UPR activ | CRFBP-R2 block | Jurkat NFkB inh | UPR XBP1 act | 697 NFkB inh | Jurkat NFkB conf
Cc1ccc(C(=O)N(Cc2sccc2C)C2CCS(=O)(=O)C2)cc1 (centres undefined) | 0 | 50 | 0 | 0 | 0 | -
COc1ccc(Cc2nc3ccc(C(=O)NC4CCOC4)cc3o2)cc1 (centres undefined) | 0 | 0 | 0 | 0 | 0 | -
c1ccc(-c2noc(-c3ccc4c(c3)OCO4)n2)nc1 | 0 | 0 | 68.0 | 0 | 0 | 69.2
O=S(=O)(Nc1ccccc1)c1ccc(-c2cnc(C3CC3)o2)cc1 | 0 | 0 | 53 | 0 | 0 | 0
CN(Cc1cnn(Cc2ccccc2)c1)C(=O)c1cccc(S(=O)(=O)N2CCOCC2)c1 | 0 | 0 | 0 | 0 | 0 | -
CCN1/C(=C/C=C/c2oc3ccc4ccccc4c3[n+]2CC)Oc2ccc3ccccc3c21 | 0 | 0 | 92 | 0 | 0 | 0
Cn1c(CNc2ccc(Cl)cc2)nc2ccccc21 | 0 | 0 | 0 | 0 | 0 | -
COc1ccc(C)cc1N(C(=O)c1ccc(C#N)cc1)C1=NC(C)(C)CS1 | 0 | 0 | 0 | 0 | 0 | -
CC(C)(C)OC(=O)C[C@H]1C/C=C\C[C@@H](CC(=O)N[C@@H](CO)Cc2ccccc2)C(=O)N2CCC[C@@H]2COC1=O | 0 | 0 | 0 | 0 | 0 | -
CC1(C)CC(NC(=O)c2ccc(Cl)c(S(=O)(=O)N(Cc3ccccc3)c3ccccc3)c2)CC(C)(C)N1 | 0 | 0 | 71 | 0 | 0 | 0
